# Compound activity from PubChem BioAssay.
# TRPC6 act: mouse TRPC6 channel activation | B-score at 10 µM | AID 2550 | 310,000 compounds, 0.13% hits | HEK293-TRPC6 membrane potential dye fluorescence; hits give high values;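 active means B-score of the integrated fluorescence ratio above library mean plus 3 SD, and starting fluorescence ratio within library mean plus 5 SD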;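 further: higher score means more depolarization so channel activation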
# TRPC6 inh: mouse TRPC6 channel inhibition | B-score at 10 µM | 310,000 compounds, 1.1% hits | AID 2553 | HEK293-TRPC6, membrane potential dye, ACh-evoked depolarization; hits give low values;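 active means B-score under library mean minus 3 SD, initial fluorescence not abnormally high, positive integrated signal ratio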;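 further: B-score derived from integrated fluorescence ratio over the kinetic read; more negative B-score means stronger inhibition of depolarization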
# TRPC4 potent: allosterically enhances the mouse TRPC4 cation channel | Q9QUQ5 | 310,000 compounds, 0.42% hits | HEK293 TRPC4beta/mu-opioid, DAMGO EC20, Fluo-4 Ca2+ flux; hits give high values | B-score at 10 µM;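 active means B-score of calcium response area above 5 SD of library B-scores, with initial fluorescence ratio within 5 SD of library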;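 further: B-score of integrated fluorescence ratio over time as area under calcium response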
# Target sequence (Q9QUQ5 whole entry, looked up): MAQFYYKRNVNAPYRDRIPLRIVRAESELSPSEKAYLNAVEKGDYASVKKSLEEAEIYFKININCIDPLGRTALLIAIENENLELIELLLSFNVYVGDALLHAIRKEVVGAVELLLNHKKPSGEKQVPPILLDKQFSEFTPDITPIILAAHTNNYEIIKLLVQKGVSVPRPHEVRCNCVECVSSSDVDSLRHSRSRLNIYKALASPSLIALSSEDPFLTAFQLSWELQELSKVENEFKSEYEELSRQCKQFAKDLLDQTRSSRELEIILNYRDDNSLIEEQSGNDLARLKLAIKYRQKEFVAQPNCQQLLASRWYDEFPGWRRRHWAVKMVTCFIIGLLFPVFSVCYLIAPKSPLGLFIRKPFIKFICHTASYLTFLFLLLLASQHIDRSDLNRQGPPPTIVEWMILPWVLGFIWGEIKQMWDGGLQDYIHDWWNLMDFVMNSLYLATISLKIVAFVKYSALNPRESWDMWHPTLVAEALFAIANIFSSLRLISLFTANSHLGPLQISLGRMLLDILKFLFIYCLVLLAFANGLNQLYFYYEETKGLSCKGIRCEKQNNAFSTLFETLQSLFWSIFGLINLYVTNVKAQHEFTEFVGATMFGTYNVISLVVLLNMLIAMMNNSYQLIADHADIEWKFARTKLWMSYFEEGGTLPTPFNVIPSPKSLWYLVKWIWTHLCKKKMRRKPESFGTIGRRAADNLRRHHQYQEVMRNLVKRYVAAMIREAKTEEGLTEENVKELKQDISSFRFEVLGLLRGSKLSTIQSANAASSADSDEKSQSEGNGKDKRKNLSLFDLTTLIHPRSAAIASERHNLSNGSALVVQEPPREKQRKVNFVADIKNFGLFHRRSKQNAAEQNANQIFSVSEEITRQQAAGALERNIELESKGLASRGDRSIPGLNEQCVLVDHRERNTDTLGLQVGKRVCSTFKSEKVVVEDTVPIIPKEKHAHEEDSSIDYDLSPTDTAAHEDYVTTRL
# TRPC4 agonist: activators of mouse TRPC4 channel | B-score at 10 µM | Q9QUQ5 | 310,000 compounds, 0.49% hits | AID 2237 | HEK293 TRPC4beta/mu-opioid, Fluo4 calcium fluorescence; hits give high values;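 active means B-score above 5 SD of library B-scores, and initial fluorescence ratio not above library mean plus 5 SD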;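 further: positive B-score marks a calcium rise read as TRPC4 activation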
#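 Technique: kinetic Fluo4 calcium fluorescence; Test system: TRPC4beta and mu-opioid receptor HEK293 stable cells; Measure: B-scored integrated calcium fluorescence ratio; Benchmarks: low control buffer alone, high control maximal DAMGO; Schedule: 45 min room-temperature Fluo4 loading, 110 s read.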
# TRPC4 block: TRPC4 (mouse) channel inhibition | Q9QUQ5 | HEK293 TRPC4beta/mu-opioid, DAMGO-evoked Fluo4 calcium flux; hits give low values | B-score at 10 µM | 300,000 compounds, 0.39% hits | AID 2247;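 active means B-score over 3 SD under the library average, no early fluorescence shift, positive overall ratio signal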
#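 material = TRPC4beta/mu-opioid receptor HEK293 cell line | probe or stimulus = sequential submaximal and maximal DAMGO stimulation | compound dosing = one concentration per compound | measured by = Fluo4 Ca2+ flux fluorescence | evaluation = integrated fluorescence ratio relative to baseline, converted to per-well B score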
# * hit, by the source's call; i = inactive; · = no result shown. Most compounds without a hit are left out; they make up all but 2.3% or so of the library.
SMILES,TRPC6 act,TRPC6 inh,TRPC4 potent,TRPC4 agonist,TRPC4 block
COc1cccc(NC(=O)c2cc([N+](=O)[O-])ccc2N2CCN(C)CC2)c1,i,i,i,i,i
Cc1cccc(NC(=S)NC2CC3CCCC(C2)N3Cc2ccccc2)c1C (stereo not drawn),i,i,i,65*,i
Cc1ccc(-n2cc(CN3CCC(CO)(Cc4ccccc4)CC3)cn2)cc1,i,i,i,i,i
CCOC(=O)CC1C(=O)NCCN1c1nc2ccc(C)cn2c(=O)c1/C=C1\SC(=S)N(C(C)CC)C1=O (stereo not drawn),61*,i,i,62*,i
Cc1csc2c(N3CCN(C(=O)Nc4ccccc4)CC3)ncnc12,i,i,i,185*,i
NC(N)=NN=C1CCCCCCCCCCC1,i,i,i,49*,i
CCN(CC)CCNC(=O)CCN1N=C(c2ccccc2)CCC1=O,i,i,i,i,i
O=C(NC1CCCC1)c1sc(=S)n2c1[nH]c(=O)c1ccccc12,i,i,i,83*,i
Oc1ccc(/C=N/Nc2cc(N3CCOCC3)nc(N3CCOCC3)n2)cc1O,i,i,i,i,i
CC(=O)N1CCCC(C(=O)c2ccc(Oc3ccccc3)cc2)C1 (stereo not drawn),i,i,i,i,i
CN(C)CCn1c(=S)[nH]c2ccccc2c1=O,i,i,11*,i,i
CC(C)N1CCC(=NNC(=O)c2ccccc2[N+](=O)[O-])CC1,i,i,i,i,i
CCOC(=O)c1c(-c2cccc(C)c2)csc1NC(=O)C1CC=CCC1C(=O)O (stereo not drawn),i,i,i,i,-6*
CN(CCOc1ccccc1)CC(O)COc1ccccc1 (stereo not drawn),i,i,i,i,-6*
Cc1csc(CNC(=O)c2ccc(OC3CCN(CCc4ccccc4)CC3)cc2)n1,i,i,i,i,i
O=C(Nc1ccnc(-c2cccnc2)n1)c1cccc(Cl)c1Cl,i,i,i,i,i
CNC(=O)CSc1nnc(C(C)C)n1C,i,i,i,i,i
CCCCn1c(=NC(=O)c2cccnc2)c(C(=O)OCC)cc2c(=O)n3ccccc3nc21,i,i,46*,i,i
CCOC(=O)CN1N=C(/C=C/c2ccc(C(C)C)cc2)CCC1=O,i,i,11*,i,i
CC(C)CN(CC(C)C)c1nc(N)c(C#N)c(CC#N)c1C#N,i,i,i,i,-6*
CCN1CCN(CC(=O)N2c3ccccc3Sc3ccccc32)CC1,i,i,i,i,i
COc1cc2c(cc1OC)CN(S(=O)(=O)c1cccs1)CC2,i,i,i,i,i
COCCCN(C(=S)NC(=O)c1ccc(C(C)(C)C)cc1)c1c(N)n(Cc2ccccc2)c(=O)[nH]c1=O,i,i,i,i,i
Cc1cccc(N2CCN(Cc3ccoc3)CC2)c1C,i,i,i,i,-5*
Cc1ccc(C)c(-c2ccc(=O)n(Cc3ccc(F)cc3Cl)n2)c1,i,i,13*,i,i
SMILES,TRPC6 act,TRPC6 inh,TRPC4 potent,TRPC4 agonist,TRPC4 block
N#C/C(N)=C(/C#N)N=Cc1cccc(Cl)c1,i,i,11*,i,i
O=C(Nc1nncs1)c1cc(S(=O)(=O)N2CCCCC2)ccc1Cl,i,i,i,i,i
CCCCNC(=O)C1CCCN(S(=O)(=O)c2c(C)noc2/C=C/c2cccs2)C1 (stereo not drawn),i,i,i,i,i
Cc1ccc(-c2cc(C(=O)N3CCC(C)CC3)c3ccccc3n2)cc1,i,i,12*,i,i
COc1cc(/C=C(\C#N)c2nc3c(s2)CCCC3)ccc1O,93*,i,i,91*,i
O=C(COc1ccccc1)NNC(=S)NC(=O)c1ccc(Cl)cc1Cl,i,i,i,69*,i
COc1ccc(OC)c(C(=O)Nc2c(O)ccc3ccccc23)c1,i,i,i,i,i
CCOC(=O)C1=NN(C(=O)COc2ccccc2)C(O)(c2ccc(Br)cc2)C1 (stereo not drawn),i,i,i,47*,i
CN(C)CCCN(C(=O)c1ccc(S(=O)(=O)N2CCc3ccccc3C2)cc1)c1nc2c(F)cc(F)cc2s1,i,i,i,58*,i
Cc1ccc(C)c(N2CCN(CCCNC(=O)CCn3c(=O)c4cccn4c4cccnc43)CC2)c1,i,i,i,i,i
COc1ccc(OCC(O)Cn2c(=N)n(Cc3ccccc3)c3ccccc32)cc1 (stereo not drawn),i,i,i,i,i
CN(C)CCCN(C(=O)c1ccc(S(=O)(=O)N2CCc3ccccc3C2)cc1)c1nc2ccc(F)cc2s1,i,i,i,111*,i
O=C(NCc1ccc(F)cc1)c1c2c(nc3ccccc13)CCN(Cc1ccccc1)C2,i,i,i,i,i
CC1CCN(C(=O)N2c3ccccc3Sc3ccccc32)CC1,i,i,i,i,i
O=C(c1cc2c(=O)n3ccccc3nc2s1)N1CCc2ccccc2C1,i,i,i,i,i
Cc1ccc(C(=O)CCC(=O)N2CCN(c3ccccc3O)CC2)cc1,i,i,i,i,i
O=c1c2c(nc3nc(NCc4cccc5ccccc45)[nH]n13)CCC2,i,i,i,i,i
Cc1cc(Nc2ccc(Cl)cc2)nc(NCc2ccccc2)n1,i,i,i,i,i
CC(=O)Nc1ccc(CN2CCCC(C(=O)c3cccc(C(F)(F)F)c3)C2)cc1 (stereo not drawn),i,i,i,88*,i
Cc1nnc2n(Cc3ccccc3)c(=O)c3c4c(sc3n12)COC(C(C)C)C4 (stereo not drawn),i,i,11*,i,i
Cc1nc2cc(NC(=O)N3CCCC3)ccc2n1C,i,i,i,i,i
CCCCc1c(O)nc(SCC(=O)c2ccccc2)n(-c2ccccc2OC)c1=O,i,i,i,i,i
C=CCN(C(=O)c1csnn1)C(C(=O)NC1CCCCC1)c1ccc(F)cc1 (stereo not drawn),i,i,i,i,i
NS(=O)(=O)c1ccc(CNC(=S)NCc2ccc(F)cc2)cc1,i,i,i,i,i
O=C(NC(=S)N1CCCCC1)C12CC3CC(CC(C3)C1)C2,i,i,i,i,i
